This passage reports inhibition results from ChEMBL document CHEMBL1121690, “Inhibition of cholesterol side-chain cleavage. 3. 22-azacholesterol analogues bearing aryl-substituted side chains” (J Med Chem, 1981).

What all share (conditions): cattle
Series [1] has as its target T1, cholesterol side-chain cleavage cytochrome P450 (mitochondrial) (Bos taurus, UniProt P00189).
T1 sequence (P00189 whole entry): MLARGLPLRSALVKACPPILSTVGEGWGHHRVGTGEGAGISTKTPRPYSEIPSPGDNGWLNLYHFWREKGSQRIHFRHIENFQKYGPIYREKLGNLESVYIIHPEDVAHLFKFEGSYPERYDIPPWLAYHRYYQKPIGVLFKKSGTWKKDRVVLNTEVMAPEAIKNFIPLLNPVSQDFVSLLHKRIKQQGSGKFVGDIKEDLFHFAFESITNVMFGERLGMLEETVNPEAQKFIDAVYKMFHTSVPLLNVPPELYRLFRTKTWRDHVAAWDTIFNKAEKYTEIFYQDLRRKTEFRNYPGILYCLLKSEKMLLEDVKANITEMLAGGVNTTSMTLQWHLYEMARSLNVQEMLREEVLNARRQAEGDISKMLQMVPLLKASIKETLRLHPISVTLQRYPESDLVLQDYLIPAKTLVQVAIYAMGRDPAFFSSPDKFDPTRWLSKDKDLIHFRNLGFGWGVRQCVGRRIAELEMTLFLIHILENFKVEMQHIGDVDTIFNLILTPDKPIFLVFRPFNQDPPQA
Kind of series: Percent inhibition of cholesterol side-chain cleavage cytochrome P450 at 0.1 uM in bovine adrenocortical mitochondrial acetone powder preparations. Put shortly:
(§1)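 Inhibitors were dissolved in DMF and added to the incubation mixture before the substrate, at final concentrations of 100 µM or less. Activity was taken from the change in isotope ratios between zero time and 2 h, read by liquid scintillation counting after the isocaproic acid was driven off by heating under vacuum.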

The target of series [2] is T1, cholesterol side-chain cleavage cytochrome P450 (mitochondrial). Briefly: Percent inhibition of cholesterol side-chain cleavage cytochrome P450 at 100 uM in bovine adrenocortical mitochondrial acetone powder preparations. In a few lines: as §1
Series [3] shares this target. Kind of series: Percent inhibition of cholesterol side-chain cleavage cytochrome P450 at 10 uM in bovine adrenocortical mitochondrial acetone powder preparations. Put shortly:
as §1

Series [4] has the same target. Kind of series: Percent inhibition of cholesterol side-chain cleavage cytochrome P450 at 1 uM in bovine adrenocortical mitochondrial acetone powder preparations. In a few lines: as §1

As a reminder, the inhibition is the drop in the measured response relative to a control, in per cent. For `CC(NC(=O)CCc1ccccc1)C1CCC2C3CC=C4CC(O)CCC4(C)C3CCC12C` (centres undefined), the inhibition at 0.1 µM in series [1] stood at 19%.
`CC(NC(=O)Cc1ccc([N+](=O)[O-])cc1)C1CCC2C3CC=C4CC(O)CCC4(C)C3CCC12C` (centres undefined): the inhibition at 100 µM in series [2] stood at 39%. In addition, the inhibition at 10 µM in series [3] was found to be 49%. In series [4], the inhibition at 1 µM stood at 22%.
As to `CC(C(=O)NCc1ccccc1)C1CCC2C3CC=C4CC(O)CCC4(C)C3CCC12C` (centres undefined), in series [2], the inhibition at 100 µM turned out to be 45%. Also, in series [3], the inhibition at 10 µM was found to be 31%.
`CC(NC(=O)Cc1ccccc1)C1CCC2C3CC=C4CC(O)CCC4(C)C3CCC12C` (centres undefined): the inhibition at 0.1 µM in series [1] is 28%. Besides, the inhibition at 10 µM in series [3] turned out to be 44%.
Consider `COc1ccc(CCNC(C)C2CCC3C4CC=C5CC(O)CCC5(C)C4CCC23C)cc1` (centres undefined), for which the inhibition at 0.1 µM in series [1] is -6%. For the same compound, in series [3], the inhibition at 10 µM came out at 40%.
Regarding `CC(NCCc1ccc(Cl)cc1)C1CCC2C3CC=C4CC(O)CCC4(C)C3CCC12C` (centres undefined), the inhibition at 1 µM in series [4] turned out to be 22%.
As to `CC(NC(=O)c1ccccc1)C1CCC2C3CC=C4CC(O)CCC4(C)C3CCC12C` (centres undefined), in series [2], the inhibition at 100 µM was determined as 84%. In addition, in series [1], the inhibition at 0.1 µM amounted to 9%. The inhibition at 10 µM in series [3] was 84%. In addition, the inhibition at 1 µM in series [4] is 53%.
For `COc1ccc(CC(=O)NC(C)C2CCC3C4CC=C5CC(O)CCC5(C)C4CCC23C)cc1` (centres undefined), the inhibition at 0.1 µM in series [1] came out at 38%.
Same read-out and setting: then `CC(NC(=O)Cc1ccc(Cl)cc1)C1CCC2C3CC=C4CC(O)CCC4(C)C3CCC12C` (centres undefined), with 25%.
Turning to `CC(NC(=O)Cc1cccc(I)c1)C1CCC2C3CC=C4CC(O)CCC4(C)C3CCC12C` (centres undefined), the inhibition at 10 µM in series [3] is 73%. In series [4], the inhibition at 1 µM came to 18%.
